Legend:
[1] = organism: Homo sapiens; assay: Selectivity ratio of agonist activity at I1 receptor imidazoline binding site (unknown origin) to agonist activity at alpha2-AR (unknown origin)
[2] = Displacement of [3H]idazoxan from I2 receptor imidazoline binding site in rabbit kidney membranes after 45 mins by […]; assay type: cell membranes, Oryctolagus cuniculus, Membrane
[3] = molecular target: T1, Adrenergic receptor alpha-2 (Rattus norvegicus, UniProt P22086+P19328+P22909); assay: Displacement of [3H]-RX 821002 from alpha2-AR in Sprague-Dawley rat brain membranes after 30 mins by liquid scintillation counting; assay type: cell membranes, Membrane
T1 sequence (P22086 whole entry): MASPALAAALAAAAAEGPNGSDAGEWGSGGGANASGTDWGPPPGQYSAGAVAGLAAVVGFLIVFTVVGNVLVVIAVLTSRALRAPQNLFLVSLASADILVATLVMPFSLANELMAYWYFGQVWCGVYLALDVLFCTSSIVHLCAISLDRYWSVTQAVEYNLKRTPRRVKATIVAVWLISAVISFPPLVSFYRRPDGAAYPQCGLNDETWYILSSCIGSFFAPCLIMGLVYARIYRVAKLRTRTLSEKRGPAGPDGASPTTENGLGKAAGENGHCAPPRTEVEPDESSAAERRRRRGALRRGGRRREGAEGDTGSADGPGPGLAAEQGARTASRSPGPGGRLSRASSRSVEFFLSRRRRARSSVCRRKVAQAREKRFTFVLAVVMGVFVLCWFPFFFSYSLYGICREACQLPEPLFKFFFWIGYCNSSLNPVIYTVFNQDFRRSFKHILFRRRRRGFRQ
T1 sequence (P19328 whole entry): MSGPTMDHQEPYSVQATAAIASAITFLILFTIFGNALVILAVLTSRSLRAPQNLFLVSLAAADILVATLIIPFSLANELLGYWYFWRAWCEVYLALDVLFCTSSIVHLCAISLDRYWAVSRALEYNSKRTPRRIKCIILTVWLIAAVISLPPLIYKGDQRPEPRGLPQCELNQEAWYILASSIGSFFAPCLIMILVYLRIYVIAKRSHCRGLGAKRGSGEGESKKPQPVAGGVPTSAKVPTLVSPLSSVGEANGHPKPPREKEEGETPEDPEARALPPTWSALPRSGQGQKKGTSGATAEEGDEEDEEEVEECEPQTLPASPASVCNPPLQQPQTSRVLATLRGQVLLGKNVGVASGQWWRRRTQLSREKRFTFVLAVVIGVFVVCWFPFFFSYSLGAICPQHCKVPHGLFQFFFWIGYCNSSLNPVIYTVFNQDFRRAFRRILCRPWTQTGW
T1 sequence (P22909 whole entry): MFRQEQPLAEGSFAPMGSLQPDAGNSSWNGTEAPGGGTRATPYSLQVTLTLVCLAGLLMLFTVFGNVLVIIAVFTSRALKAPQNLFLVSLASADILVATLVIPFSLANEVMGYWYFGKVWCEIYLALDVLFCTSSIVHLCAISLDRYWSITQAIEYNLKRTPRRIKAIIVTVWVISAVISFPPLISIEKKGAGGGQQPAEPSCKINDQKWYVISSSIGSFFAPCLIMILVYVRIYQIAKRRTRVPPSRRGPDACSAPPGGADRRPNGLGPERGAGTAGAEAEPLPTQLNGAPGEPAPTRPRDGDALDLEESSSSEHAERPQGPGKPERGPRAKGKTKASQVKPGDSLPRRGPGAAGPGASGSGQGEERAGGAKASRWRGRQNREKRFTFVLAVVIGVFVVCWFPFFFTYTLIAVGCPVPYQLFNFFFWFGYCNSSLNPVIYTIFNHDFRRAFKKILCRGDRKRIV
Method in brief: (§1)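 Radioligand competition binding with pKi determined by displacement. I1 sites: [125I]-p-iodoclonidine on rat kidney membranes. I2 sites: [3H]-2-BFI on rat brain membranes. α2-ARs: [3H]-RX821002 on rat brain membranes.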

[4] = molecular target: Nischarin (Rattus norvegicus, UniProt Q4G017); assay: Displacement of [125I]-p-iodoclonidine from I1 receptor imidazoline binding site in Sprague-Dawley rat kidney cell membranes after 30 mins by liquid scintillation counting; method in brief: as §1
[5] = Displacement of [3H]-2-BFI from I2 receptor imidazoline binding site in Sprague-Dawley rat brain membranes after 30 mins by liquid scintillation counting; assay type: cell membranes, Membrane; method in brief: as §1
[6] = molecular target: T2, Alpha-2A adrenergic receptor (Homo sapiens, UniProt P08913); assay: Agonist activity at human alpha2a-AR expressed in CHO cells assessed as rate of acidification after 240 mins by cytosensor microphysiometric analysis; assay type: cell-based
T2 sequence (P08913 whole entry): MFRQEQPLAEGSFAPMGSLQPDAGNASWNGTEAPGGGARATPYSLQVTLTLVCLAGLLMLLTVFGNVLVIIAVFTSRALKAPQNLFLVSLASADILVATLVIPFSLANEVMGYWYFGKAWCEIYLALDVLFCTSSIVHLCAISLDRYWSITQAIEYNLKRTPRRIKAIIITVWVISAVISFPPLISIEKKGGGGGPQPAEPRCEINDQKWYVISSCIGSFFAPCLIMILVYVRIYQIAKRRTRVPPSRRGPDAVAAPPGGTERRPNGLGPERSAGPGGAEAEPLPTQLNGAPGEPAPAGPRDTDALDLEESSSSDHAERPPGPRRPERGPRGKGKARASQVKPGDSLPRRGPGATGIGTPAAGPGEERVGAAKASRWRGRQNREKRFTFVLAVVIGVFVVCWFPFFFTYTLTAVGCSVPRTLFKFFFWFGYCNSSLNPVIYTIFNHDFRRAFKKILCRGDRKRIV
Method in brief: (§2)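 Functional assay in CHO cells stably expressing a single human α2-AR subtype (α2A, α2B or α2C), read on a Cytosensor microphysiometer. Outputs are pEC50, intrinsic activity and, for antagonism, pKb. Intrinsic activity is expressed as a fraction of the full agonist (−)-noradrenaline, set at 1. Values are mean ± SEM of 3–5 separate experiments.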

[7] = molecular target: T3, Alpha-2B adrenergic receptor (Homo sapiens, UniProt P18089); assay: Agonist activity at human alpha2b-AR expressed in CHO cells assessed as rate of acidification after 240 mins by cytosensor microphysiometric analysis; assay type: cell-based; method in brief: as §2
T3 sequence (P18089 whole entry): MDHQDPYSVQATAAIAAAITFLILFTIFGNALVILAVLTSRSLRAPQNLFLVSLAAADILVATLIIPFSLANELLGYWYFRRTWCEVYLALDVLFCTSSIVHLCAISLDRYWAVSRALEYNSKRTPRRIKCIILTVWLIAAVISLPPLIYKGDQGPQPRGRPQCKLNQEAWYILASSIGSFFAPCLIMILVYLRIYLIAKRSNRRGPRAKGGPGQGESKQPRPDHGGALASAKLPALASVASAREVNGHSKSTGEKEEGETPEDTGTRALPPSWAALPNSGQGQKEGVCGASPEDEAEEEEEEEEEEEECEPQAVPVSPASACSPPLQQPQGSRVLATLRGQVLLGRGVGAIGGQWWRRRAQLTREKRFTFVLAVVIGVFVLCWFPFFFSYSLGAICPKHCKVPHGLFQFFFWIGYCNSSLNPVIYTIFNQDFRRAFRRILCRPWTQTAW

[8] = molecular target: T4, Alpha-2C adrenergic receptor (Homo sapiens, UniProt P18825); assay: Agonist activity at human alpha2c-AR expressed in CHO cells assessed as rate of acidification after 240 mins by cytosensor microphysiometric analysis; assay type: cell-based; method in brief: as §2
T4 sequence (P18825 whole entry): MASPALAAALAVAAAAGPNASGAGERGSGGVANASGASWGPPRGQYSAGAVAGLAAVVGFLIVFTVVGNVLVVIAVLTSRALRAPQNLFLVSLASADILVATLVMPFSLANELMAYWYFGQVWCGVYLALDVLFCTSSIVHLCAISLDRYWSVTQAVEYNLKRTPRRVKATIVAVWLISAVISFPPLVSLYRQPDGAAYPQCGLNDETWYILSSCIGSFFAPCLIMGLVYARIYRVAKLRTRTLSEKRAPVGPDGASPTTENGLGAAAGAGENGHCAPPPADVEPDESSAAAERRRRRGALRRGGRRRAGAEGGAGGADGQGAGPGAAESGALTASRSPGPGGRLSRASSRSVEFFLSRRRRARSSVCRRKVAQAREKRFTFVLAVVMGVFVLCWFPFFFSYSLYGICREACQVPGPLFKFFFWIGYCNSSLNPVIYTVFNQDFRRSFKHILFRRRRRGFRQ

[9] = molecular target: T5, Alpha-2B adrenergic receptor (Homo sapiens) (UniProt P18089); assay: Agonist activity at human alpha2b-AR expressed in CHO cells assessed as rate of acidification after 240 mins by cytosensor microphysiometric analysis relative to (-)-noradrenaline; assay type: cell-based; method in brief: as §2
T5 sequence (whole entry): T3 sequence (P18089 whole entry)

[10] = molecular target: T6, Alpha-2C adrenergic receptor (Homo sapiens) (UniProt P18825); assay: Agonist activity at human alpha2c-AR expressed in CHO cells assessed as rate of acidification after 240 mins by cytosensor microphysiometric analysis relative to (-)-noradrenaline; assay type: cell-based; method in brief: as §2
T6 sequence (whole entry): T4 sequence (P18825 whole entry)

Chain of Nischarin (Q4G017 whole entry): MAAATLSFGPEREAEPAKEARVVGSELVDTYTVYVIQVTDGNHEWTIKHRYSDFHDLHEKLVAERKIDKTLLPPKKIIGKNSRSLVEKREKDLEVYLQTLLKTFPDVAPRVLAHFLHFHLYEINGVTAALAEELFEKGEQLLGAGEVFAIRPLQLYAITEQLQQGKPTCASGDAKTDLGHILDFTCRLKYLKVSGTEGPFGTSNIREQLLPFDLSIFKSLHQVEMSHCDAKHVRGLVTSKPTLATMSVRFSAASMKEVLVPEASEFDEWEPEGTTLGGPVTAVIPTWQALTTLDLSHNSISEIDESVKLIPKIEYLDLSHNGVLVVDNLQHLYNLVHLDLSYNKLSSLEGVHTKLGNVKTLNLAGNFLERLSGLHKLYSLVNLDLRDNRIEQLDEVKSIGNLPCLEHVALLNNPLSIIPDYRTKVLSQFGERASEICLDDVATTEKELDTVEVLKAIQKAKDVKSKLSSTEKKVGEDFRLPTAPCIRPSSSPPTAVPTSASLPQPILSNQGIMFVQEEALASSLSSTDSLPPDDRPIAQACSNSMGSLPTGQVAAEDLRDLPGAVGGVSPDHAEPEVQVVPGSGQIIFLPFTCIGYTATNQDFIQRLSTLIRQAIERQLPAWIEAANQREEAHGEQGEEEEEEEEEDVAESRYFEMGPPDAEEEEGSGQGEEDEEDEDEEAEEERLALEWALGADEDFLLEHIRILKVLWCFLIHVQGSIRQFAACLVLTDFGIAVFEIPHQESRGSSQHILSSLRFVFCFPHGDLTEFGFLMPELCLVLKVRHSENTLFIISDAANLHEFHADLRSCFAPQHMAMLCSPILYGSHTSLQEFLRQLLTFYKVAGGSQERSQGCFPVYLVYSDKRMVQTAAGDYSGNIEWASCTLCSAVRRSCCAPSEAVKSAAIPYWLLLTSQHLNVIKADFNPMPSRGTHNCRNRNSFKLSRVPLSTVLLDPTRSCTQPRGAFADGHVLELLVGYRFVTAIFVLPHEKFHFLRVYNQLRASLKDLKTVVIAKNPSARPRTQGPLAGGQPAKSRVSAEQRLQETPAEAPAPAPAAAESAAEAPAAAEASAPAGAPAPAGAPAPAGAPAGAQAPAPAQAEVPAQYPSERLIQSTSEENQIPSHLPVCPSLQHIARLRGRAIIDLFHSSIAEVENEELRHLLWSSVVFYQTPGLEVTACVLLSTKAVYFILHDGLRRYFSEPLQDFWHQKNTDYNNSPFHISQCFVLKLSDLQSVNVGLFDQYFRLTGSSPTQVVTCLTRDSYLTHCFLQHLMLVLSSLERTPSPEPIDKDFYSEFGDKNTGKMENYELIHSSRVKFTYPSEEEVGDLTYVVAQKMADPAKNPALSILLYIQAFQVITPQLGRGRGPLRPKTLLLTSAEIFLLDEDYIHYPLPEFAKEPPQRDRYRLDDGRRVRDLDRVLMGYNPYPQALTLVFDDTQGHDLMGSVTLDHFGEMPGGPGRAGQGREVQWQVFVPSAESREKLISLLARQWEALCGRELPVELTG

`Clc1cccc(Cl)c1NC1=NCCN1` gave a Selectivity ratio [1] of 4.
With `c1ccc(NCC2=NCCN2)cc1` [PHENAMAZOLINE] the pKi [2] was 7.48.
`COc1nc(C)nc(Cl)c1NC1=NCCN1` gave a Selectivity ratio [1] of 40.
`C(=C\c1ccccc1-c1ccccc1)/C1=NCCN1` gave a pKi [3] of less than 6, a Ki [4] of 0.0977 µM and a pKi [5] of 8.08.
Work on `c1ccc(-c2ccccc2NCC2=NCCN2)cc1` yielded a pKi [3] of 6.75, a Ki [4] of 0.00141 µM and a pKi [5] of 6.1. For the same molecule, the EC50 [6] was 0.0631 µM, the EC50 [7] was 0.955 µM and the EC50 [8] was 0.148 µM. It also gave an Intrinsic activity [9] of 0.5 and an Intrinsic activity [10] of 0.8.
`C=CCc1ccccc1/C=C/C1=NCCN1` gave a pKi [3] of less than 6, a Ki [4] of 0.0692 µM and a pKi [5] of 8.3.
